Data: ChEMBL document CHEMBL3286351, “Antibacterial evaluation of structurally amphipathic, membrane active small cationic peptidomimetics: synthesized by incorporating 3-amino benzoic acid as peptidomimetic element” (Eur J Med Chem, 2014)
In brackets after ≈: the same amount, converted by molar mass. Where a SMILES comes first, the peptide text is derived from it. [ ]: non-standard residue; d: D form. 3Abz = Nc1cccc(C(=O)O)c1

Experiments:
[1] = test system: Escherichia coli; test: Antibacterial activity against Escherichia coli MTCC 723 assessed as growth inhibition after 18 hrs by CLSI microdilution broth assay; type: functional; conditions: MTCC 723, 18 h
[2] = test system: Bacillus subtilis; test: Antibacterial activity against Bacillus subtilis MTCC 2763 assessed as growth inhibition after 18 hrs by CLSI microdilution broth assay; type: functional; conditions: MTCC 2763, 18 h
[3] = test system: Staphylococcus epidermidis; test: Antibacterial activity against methicillin-resistant Staphylococcus epidermidis ATCC 51625 assessed as growth inhibition after 18 hrs by CLSI microdilution broth assay; type: functional; conditions: ATCC 51625, 18 h
Method in brief: (§1)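 Modified CLSI broth microdilution in Mueller-Hinton broth. Wells held 90 µL of about 2 × 10^5 CFU/mL inoculum plus 10 µL of serially diluted peptidomimetic, range 0.7-100 µg/mL. Plates were incubated overnight with agitation at 37 °C and absorbance read at 600 nm after 18 h. Controls: inoculum without compound, and uninoculated broth. Run in triplicate.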

[4] = test system: Pseudomonas aeruginosa; test: Antibacterial activity against Pseudomonas aeruginosa MTCC 2295 assessed as growth inhibition after 18 hrs by CLSI microdilution broth assay; type: functional; conditions: MTCC 2295, 18 h
[5] = test system: Staphylococcus aureus; test: Antibacterial activity against methicillin-resistant Staphylococcus aureus ATCC BAA-1720 assessed as growth inhibition after 18 hrs by CLSI microdilution broth assay; type: functional; conditions: ATCC BAA-1720, 18 h; method in brief: as §1
[6] = Selectivity ratio of HC50 for hemolysis in human RBC to MIC for Staphylococcus aureus
[7] = Induction of hemolysis in human RBC assessed as hemoglobin release after 1 hr by microtiter plate reader analysis; type: cell-based, Erythrocyte; conditions: for HC10: erythrocyte, 1 h; for HC50 at 1 h: red blood cells
Method in brief: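 Freshly isolated human RBCs washed three times in PBS (35 mM phosphate, 150 mM NaCl, pH 7.2) and used as a 4% (v/v) suspension. Mixed 1:1 with twofold serial dilutions of compound, incubated 1 h at 37 °C without agitation, then centrifuged. Supernatant A540 read. PBS defined 0% and 1% Triton X-100 defined 100% lysis; HC50 and HC10 derived.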

[8] = Retention time of the compound by HPLC analysis; type: physicochemical
Method in brief: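 Analytical RP-HPLC on a C18 column (5 µm, 4.6 × 250 mm) at room temperature. Run a linear gradient of 0.5-60% acetonitrile containing 0.05% TFA against water containing 0.05% TFA at 0.5 mL/min.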

[9] = test system: Staphylococcus aureus; test: Antibacterial activity against Staphylococcus aureus MTCC 3160 assessed as growth inhibition after 18 hrs by CLSI microdilution broth assay; type: functional; conditions: MTCC 3160, 18 h

| Structure (SMILES) | MIC [1] [µg/mL] | MIC [2] [µg/mL] | MIC [3] [µg/mL] | MIC [4] [µg/mL] | MIC [5] [µg/mL] | Selectivity ratio [6] | HC10 [7] [µg/mL] | HC50 at 1 h [7] [µg/mL] | Retention_time [8] [min] | MIC [9] [µg/mL] |
| --- | --- | --- | --- | --- | --- | --- | --- | --- | --- | --- |
| N=C(N)NCCCC(N)C(=O)NC(CCCNC(=N)N)C(=O)NC(Cc1c[nH]c2ccccc12)C(=O)Nc1cccc(C(=O)NC(Cc2c[nH]c3ccccc23)C(=O)NC(CCCNC(=N)N)C(N)=O)c1 (stereo not given) (H-RRW[3Abz]WR-NH2; configuration not given here) | 17.5 (≈ 17.9 µM) | 25 (≈ 25.6 µM) | 6.25 (≈ 6.4 µM) | 25 (≈ 25.6 µM) | 5 (≈ 5.12 µM) | 56.8 | 100 | 355 | 27.402 | 6.25 (≈ 6.4 µM) |
| N=C(N)NCCCC(N)C(=O)NC(Cc1c[nH]c2ccccc12)C(=O)NC(CCCNC(=N)N)C(=O)Nc1cccc(C(=O)NC(Cc2c[nH]c3ccccc23)C(=O)NC(CCCNC(=N)N)C(N)=O)c1 (stereo not given) (H-RWR[3Abz]WR-NH2; configuration not given here) | 120 (≈ 123 µM) | 125 (≈ 128 µM) | 50 (≈ 51.2 µM) | 120 (≈ 123 µM) | 40 (≈ 40.9 µM) | 8 | 210 | 400 | 27.446 | 50 (≈ 51.2 µM) |
| N=C(N)NCCCC(N)C(=O)NC(Cc1c[nH]c2ccccc12)C(=O)NC(Cc1c[nH]c2ccccc12)C(=O)Nc1cccc(C(=O)NC(CCCNC(=N)N)C(=O)NC(CCCNC(=N)N)C(N)=O)c1 (stereo not given) (H-RWW[3Abz]RR-NH2; configuration not given here) | 70 (≈ 71.6 µM) | 75 (≈ 76.8 µM) | 25 (≈ 25.6 µM) | 75 (≈ 76.8 µM) | 25 (≈ 25.6 µM) | 16.8 | 255 | 420 | 26.96 | 25 (≈ 25.6 µM) |
| N=C(N)NCCCC(N)C(=O)NC(Cc1c[nH]c2ccccc12)C(=O)Nc1cccc(C(=O)NC(CCCNC(=N)N)C(N)=O)c1 (stereo not given) (H-RW[3Abz]R-NH2; configuration not given here) | 70 (≈ 110 µM) | 100 (≈ 158 µM) | 70 (≈ 110 µM) | 75 (≈ 118 µM) | 60 (≈ 94.5 µM) | 10 | 205 | 500 | 23.821 | 50 (≈ 78.8 µM) |
| N=C(N)NCCCC(N)C(=O)NC(Cc1c[nH]c2ccccc12)C(=O)Nc1cccc(C(=O)NC(CCCNC(=N)N)C(=O)NC(CCCNC(=N)N)C(N)=O)c1 (stereo not given) (H-RW[3Abz]RR-NH2; configuration not given here) | 100 (≈ 126 µM) | 100 (≈ 126 µM) | 75 (≈ 94.8 µM) | 75 (≈ 94.8 µM) | 75 (≈ 94.8 µM) | > 7.14 | 350 | > 500 | 22.534 | 70 (≈ 88.5 µM) |
| N=C(N)NCCCC(N)C(=O)NC(Cc1c[nH]c2ccccc12)C(=O)Nc1cccc(C(=O)NC(Cc2c[nH]c3ccccc23)C(=O)NC(CCCNC(=N)N)C(N)=O)c1 (stereo not given) (H-RW[3Abz]WR-NH2; configuration not given here) | 40 (≈ 48.7 µM) | 50 (≈ 60.9 µM) | 12.5 (≈ 15.2 µM) | 50 (≈ 60.9 µM) | 10 (≈ 12.2 µM) | 32.8 | 250 | 410 | 23.89 | 12.5 (≈ 15.2 µM) |
| N=C(N)NCCCC(NC(=O)C(Cc1c[nH]c2ccccc12)NC(=O)c1cccc(NC(=O)C(CCCNC(=N)N)NC(=O)C(CCCNC(=N)N)NC(=O)C(N)Cc2c[nH]c3ccccc23)c1)C(N)=O (stereo not given) (H-WRR[3Abz]WR-NH2; configuration not given here) | 50 (≈ 51.2 µM) | 70 (≈ 71.6 µM) | 10 (≈ 10.2 µM) | 50 (≈ 51.2 µM) | 12.5 (≈ 12.8 µM) | 25.3 | 190 | 380 | 27.66 | 15 (≈ 15.4 µM) |
| N=C(N)NCCCC(NC(=O)C(CCCNC(=N)N)NC(=O)c1cccc(NC(=O)C(Cc2c[nH]c3ccccc23)NC(=O)C(CCCNC(=N)N)NC(=O)C(N)Cc2c[nH]c3ccccc23)c1)C(N)=O (stereo not given) (H-WRW[3Abz]RR-NH2; configuration not given here) | 60 (≈ 61.4 µM) | 40 (≈ 40.9 µM) | 25 (≈ 25.6 µM) | 70 (≈ 71.6 µM) | 25 (≈ 25.6 µM) | 14.8 | 140 | 370 | 27.324 | 25 (≈ 25.6 µM) |
| N=C(N)NCCCC(NC(=O)c1cccc(NC(=O)C(CCCNC(=N)N)NC(=O)C(N)Cc2c[nH]c3ccccc23)c1)C(N)=O (stereo not given) (H-WR[3Abz]R-NH2; configuration not given here) | 200 (≈ 315 µM) | 200 (≈ 315 µM) | 200 (≈ 315 µM) | > 200 | 150 (≈ 236 µM) | > 3.3 | 300 | > 500 | 24.184 | 150 (≈ 236 µM) |
| N=C(N)NCCCC(NC(=O)C(CCCNC(=N)N)NC(=O)c1cccc(NC(=O)C(CCCNC(=N)N)NC(=O)C(N)Cc2c[nH]c3ccccc23)c1)C(N)=O (stereo not given) (H-WR[3Abz]RR-NH2; configuration not given here) | > 200 | 170 (≈ 215 µM) | 100 (≈ 126 µM) | > 200 | 120 (≈ 152 µM) | > 5 | 325 | > 500 | 22.64 | 100 (≈ 126 µM) |
| N=C(N)NCCCC(NC(=O)C(Cc1c[nH]c2ccccc12)NC(=O)c1cccc(NC(=O)C(CCCNC(=N)N)NC(=O)C(N)Cc2c[nH]c3ccccc23)c1)C(N)=O (stereo not given) (H-WR[3Abz]WR-NH2; configuration not given here) | 150 (≈ 183 µM) | 75 (≈ 91.4 µM) | 75 (≈ 91.4 µM) | 120 (≈ 146 µM) | 50 (≈ 60.9 µM) | 6.66 | 220 | 400 | 24.982 | 60 (≈ 73.1 µM) |
| N=C(N)NCCCC(NC(=O)C(CCCNC(=N)N)NC(=O)c1cccc(NC(=O)C(CCCNC(=N)N)NC(=O)C(Cc2c[nH]c3ccccc23)NC(=O)C(N)Cc2c[nH]c3ccccc23)c1)C(N)=O (stereo not given) (H-WWR[3Abz]RR-NH2; configuration not given here) | 75 (≈ 76.8 µM) | 70 (≈ 71.6 µM) | 50 (≈ 51.2 µM) | 100 (≈ 102 µM) | 50 (≈ 51.2 µM) | 7.6 | 200 | 380 | 27.34 | 50 (≈ 51.2 µM) |
| N=C(N)NCCCC(NC(=O)c1cccc(NC(=O)C(Cc2c[nH]c3ccccc23)NC(=O)C(N)Cc2c[nH]c3ccccc23)c1)C(N)=O (stereo not given) (H-WW[3Abz]R-NH2; configuration not given here) | 150 (≈ 226 µM) | 150 (≈ 226 µM) | > 200 | 170 (≈ 256 µM) | 200 (≈ 301 µM) | 2 | 100 | 240 | 28.661 | 120 (≈ 181 µM) |
